ChEMBL document CHEMBL1154304, “Triterpenoids and flavonoids from celery (Apium graveolens)” (J Nat Prod, 2009)

test system: RAW264.7; experiment: Antiinflammatory activity against mouse RAW264.7 cells assessed as inhibition of LPS-induced nitrite accumulation after 24 hrs by Griess reagent method; type: functional, cell-based; details: RAW264.7, 24 h
Procedure, shortened: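 RAW 264.7 mouse macrophages in RPMI 1640 with 10% heat-inactivated FBS, penicillin/streptomycin, seeded at 1×10^5 cells/well, adhered 2 h at 37 °C, 5% CO₂. LPS 1 μg/mL for 24 h with or without compounds in DMSO (0.2% v/v final). Nitrite in supernatant read with Griess reagent against sodium nitrite standards (0–100 μM). Inhibition is relative to LPS-only and untreated wells. MTT viability check run in parallel. Triplicate, mean ± SD of three experiments.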

Structure (SMILES)	IC50 [µM]
C[C@H]1[C@H](C)C(=O)C[C@]2(C)C[C@H](O)[C@]3(C)C(=CC(=O)[C@@H]4[C@@]5(C)C[C@H](O[C@@H]6O[C@H](CO)[C@@H](O)[C@H](O)[C@H]6O)[C@H](O)C(C)(C)[C@@H]5CC[C@]43C)[C@H]12	> 20
O=c1cc(-c2ccc(O)c(O)c2)oc2cc(O)cc(O)c12 [LUTEOLIN]	7.5
C[C@H]1[C@H](C)C(=O)C[C@]2(C)C[C@H](O)[C@]3(C)C(=CC(=O)[C@@H]4[C@@]5(C)CC[C@H](O)[C@](C)(CO[C@@H]6O[C@H](CO)[C@@H](O)[C@H](O)[C@H]6O)[C@@H]5CC[C@]43C)[C@H]12	> 20
O=c1c(O)c(-c2ccc(O)c(O)c2)oc2cc(O)cc(O)c12 [QUERCETIN]	11.4
COc1cc(/C=C/C(=O)CC(=O)/C=C/c2ccc(O)c(OC)c2)ccc1O [CURCUMIN]	8.3
CC1(C)C[C@H]2C3=CC(=O)[C@@H]4[C@@]5(C)CC[C@H](O)[C@](C)(CO[C@@H]6O[C@H](CO)[C@@H](O)[C@H](O)[C@H]6O)[C@@H]5CC[C@@]4(C)[C@]3(C)[C@@H](O)C[C@@]2(C)CC1=O	> 20
COc1cc(/C=C/C(=O)OC[C@@]2(O)CO[C@@H](O[C@H]3[C@H](Oc4cc(O)c5c(=O)cc(-c6ccc(O)c(OC)c6)oc5c4)O[C@H](CO)[C@@H](O)[C@@H]3O)[C@@H]2O)ccc1O	> 20
O=C1C[C@@H](c2ccc(O)cc2)Oc2cc(O[C@@H]3O[C@H](CO)[C@@H](O)[C@H](O)[C@H]3O[C@@H]3OC[C@](O)(CO)[C@H]3O)cc(O)c21	> 20

Continued, values first:

IC50 [µM]	Structure (SMILES)
6.7	O=c1cc(-c2ccc(O)cc2)oc2cc(O)cc(O)c12 [APIGENIN]
> 20	COc1cc(-c2cc(=O)c3c(O)cc(O[C@@H]4O[C@H](CO)[C@@H](O)[C@H](O)[C@H]4O)cc3o2)ccc1O
> 20	O=c1cc(-c2ccc(O)cc2)oc2cc(O[C@@H]3O[C@H](CO)[C@@H](O)[C@H](O)[C@H]3O)cc(O)c12 [APIGETRIN]
14.2	COc1cc(-c2cc(=O)c3c(O)cc(O)cc3o2)ccc1O [CHRYSOERIOL]
> 20	O=c1cc(-c2ccc(O)cc2)oc2cc(O[C@@H]3O[C@H](CO)[C@@H](O)[C@H](O)[C@H]3O[C@@H]3OC[C@](O)(CO)[C@H]3O)cc(O)c12 [APIIN]
> 20	COc1cc(/C=C/C(=O)OC[C@@]2(O)CO[C@@H](O[C@H]3[C@H](Oc4cc(O)c5c(=O)cc(-c6ccc(O)c(O)c6)oc5c4)O[C@H](CO)[C@@H](O)[C@@H]3O)[C@@H]2O)ccc1O
> 20	O=c1cc(-c2ccc(O)c(O)c2)oc2cc(O[C@@H]3O[C@H](CO)[C@@H](O)[C@H](O)[C@H]3O)cc(O)c12 [GALUTEOLIN]
> 20	COc1cc(/C=C/C(=O)OC[C@@]2(O)CO[C@@H](O[C@H]3[C@H](Oc4cc(O)c5c(=O)cc(-c6ccc(O)cc6)oc5c4)O[C@H](CO)[C@@H](O)[C@@H]3O)[C@@H]2O)ccc1O
